Test results reported in ChEMBL document CHEMBL1126217, “Side-chain derivatives of biologically active nucleosides. 1. Side-chain analogs of 3'-azido-3'-deoxythymidine (AZT)” (J Med Chem, 1992).
Converted amounts (≈) assume the structure as drawn. The source made the active and inactive calls. The rule behind the calls is not given here.

Legend:
[1] = tested on: Vaccinia virus; assay: Inhibitory activity against Vaccinia virus(VV)at a concentration 400 ug/mL; not effective; format: functional, organism-based; conditions: Orthopoxvirus vaccinia
[2] = tested on: Human immunodeficiency virus; assay: Compound was evaluated for the cytotoxic concentration against HIV; format: functional; conditions: Human immunodeficiency virus 1
Method in brief: (§1)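 Infected cells mixed with serial compound dilutions (tested up to 200 μg/mL) and incubated 5 days at 37 °C. Viable cells counted microscopically in a hematocytometer by trypan blue exclusion to give 50% effective and cytotoxic concentrations.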

[3] = Inhibitory activity against herpes simplex virus type-1 (HSV-1) at a concentration 400 ug/mL; not effective; format: functional, organism-based; conditions: Human alphaherpesvirus 1
[4] = tested on: Human alphaherpesvirus 2; assay: Inhibitory activity against herpes simplex virus type-2 (HSV-2) at a concentration 400 ug/mL; not effective; format: functional, organism-based
[5] = tested on: MT4; assay: Inhibitory activity toward HIV replication in MT-4 cells; format: functional, cell-based; conditions: Homo sapiens; method in brief: as §1
[6] = tested on: Human alphaherpesvirus 2; assay: Inhibitory activity towards herpes simplex virus type-2 (HSV-2)
[7] = tested on: Human alphaherpesvirus 1; assay: Inhibitory activity towards herpes simplex virus type-1 (HSV-1)
[8] = tested on: Vaccinia virus; assay: Inhibitory activity towards Vaccinia virus(VV); format: functional; conditions: Orthopoxvirus vaccinia
[9] = tested on: Vesicular stomatitis virus; assay: Inhibitory activity towards Vesicular stomatitis virus(VSV); format: functional
[10] = tested on: Vaccinia virus; assay: Inhibitory activity against Vaccinia virus(VV) at a concentration 400 ug/mL; not effective; format: functional, organism-based; conditions: Orthopoxvirus vaccinia

Row | SMILES | CC50 [1] | CC50 [2] [µg/mL] | HSV-1 inhibitory activity [3] | CC50 [4] | EC50 [5] [µg/mL] | CC50 [6] [µg/mL] | CC50 [7] [µg/mL] | CC50 [8] [µg/mL] | CC50 [9] [µg/mL] | CC50 [10]
1 | Cc1cn(C2CC(N=[N+]=[N-])C([C@H](O)CO)O2)c(=O)[nH]c1=O (some centres not stated) | inactive | > 200 | inactive | inactive |  |  |  |  |  | 
2 | Cc1cn(C2CC(N=[N+]=[N-])C([C@H](C)O)O2)c(=O)[nH]c1=O (some centres not stated) | inactive | > 200 | inactive | inactive |  |  |  |  |  | 
3 | Cc1cn([C@H]2C[C@H](N=[N+]=[N-])[C@@H](CO)O2)c(=O)[nH]c1=O [ZIDOVUDINE] |  |  |  |  | 0.002 (≈ 0.00748 µM) |  |  |  |  | 
4 | Cc1cn(C2CC(N=[N+]=[N-])C([C@@H](O)CO)O2)c(=O)[nH]c1=O (some centres not stated) | inactive | 17.7 (≈ 59.5 µM) | inactive | inactive |  |  |  |  |  | 
5 | Cc1cn(C2CC(N=[N+]=[N-])C([C@@H](C)O)O2)c(=O)[nH]c1=O (some centres not stated) |  | > 200 |  |  |  | 300 (≈ 1070 µM) | 150 (≈ 533 µM) | 300 (≈ 1070 µM) | > 400 | 
6 | Cc1cn(C2CC(N=[N+]=[N-])C(CCO)O2)c(=O)[nH]c1=O (configuration not stated) |  | 200 (≈ 711 µM) | inactive | inactive |  |  |  |  |  | inactive
